# Measurements as given in ChEMBL document CHEMBL1130051, “9-Benzyladenines: potent and selective cAMP phosphodiesterase inhibitors” (J Med Chem, 1997).
# Assays:
# [1] = target: T1, Phosphodiesterase 4 (Homo sapiens, UniProt P27815+Q08499+Q07343+Q08493); assay: Inhibition of phosphodiesterase 4 at 1 uM cAMP; type: protein assay
# Procedure, shortened: (§1)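 Enzyme activity was measured at 1 μM substrate, and the drug concentration giving 50% inhibition was taken as the IC50. IC50 was calculated by linear regression (r = 0.95) as the mean of three determinations, with experimental error about 15%. Values above 200 μM were reported as ns.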
# [2] = target: T2, Phosphodiesterase 3 (Homo sapiens, UniProt Q14432+Q13370); assay: Inhibition of phosphodiesterase 3 at 1 uM cAMP; type: protein assay; procedure, shortened: as §1
# [3] = target: T3, Adenosine receptor A1 (Homo sapiens, UniProt P30542); assay: Displacement of [3H]CHA from Adenosine A1 receptor
# T3 sequence (P30542 whole entry): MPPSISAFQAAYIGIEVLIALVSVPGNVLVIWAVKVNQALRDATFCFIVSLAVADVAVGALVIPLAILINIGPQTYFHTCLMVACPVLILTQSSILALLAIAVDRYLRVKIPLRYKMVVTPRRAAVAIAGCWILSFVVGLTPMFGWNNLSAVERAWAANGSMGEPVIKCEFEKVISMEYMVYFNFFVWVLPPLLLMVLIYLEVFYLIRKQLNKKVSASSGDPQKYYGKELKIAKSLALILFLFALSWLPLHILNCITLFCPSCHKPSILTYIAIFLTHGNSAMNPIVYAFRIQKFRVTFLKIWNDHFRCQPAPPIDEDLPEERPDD
# [4] = target: Adenosine A2 receptor (Homo sapiens, UniProt P29275+P29274); assay: Displacement of [3H]NECA from Adenosine A2 receptor; type: protein assay
# [5] = target: T4, cGMP-specific 3',5'-cyclic phosphodiesterase (Homo sapiens, UniProt O76074); assay: Inhibition of Phosphodiesterase 5
# [6] = target: GABA-A receptor; anion channel; assay: Displacement of [3H]diazepam from rat brain GABA-A benzodiazepine receptor
# [7] = target: T2, Phosphodiesterase 3; assay: Inhibitory concentration against Phosphodiesterase 3 was tested by linear regression; type: protein assay; procedure, shortened: as §1
# [8] = target: T1, Phosphodiesterase 4; assay: Inhibition of Phosphodiesterase 4; type: protein assay
# [9] = target: T4, cGMP-specific 3',5'-cyclic phosphodiesterase; assay: Inhibition of phosphodiesterase 5; procedure, shortened: as §1
# [10] = target: Phosphodiesterase 1 (Homo sapiens, UniProt P54750+Q01064+Q14123); assay: Inhibition of phosphodiesterase 1; type: protein assay; procedure, shortened: as §1
smiles,measurement,setting,value
CCCCNc1ncnc2c1ncn2Cc1ccccc1F.Cl,IC50,[1],53 µM
same,IC50,[2],> 200 µM
CNc1ncnc2c1nc(C)n2Cc1ccccc1F.CS(=O)(=O)O,IC50,[1],54 µM
same,IC50,[2],> 200 µM
CNc1nc(C(F)(F)F)nc2c1ncn2CCc1ccccc1,IC50,[1],0.75 µM
same,IC50,[2],> 200 µM
Cl.Fc1ccccc1Cn1cnc2c(N3CCCCC3)ncnc21,IC50,[1],121 µM
same,IC50,[2],> 200 µM
CNc1nc(-c2ccccc2)nc2c1ncn2Cc1ccccc1F.CS(=O)(=O)O,IC50,[1],0.5 µM
same,IC50,[2],> 200 µM
CNc1nc(C(F)(F)F)nc2c1ncn2C,IC50,[1],11 µM
same,IC50,[2],331 µM
CNc1nc(C)nc2c1ncn2Cc1ccccc1F.CS(=O)(=O)O,IC50,[1],0.2 µM
same,IC50,[2],250 µM
CNc1ncnc2c1ncn2Cc1ccccc1F.CS(=O)(=O)O,IC50,[1],3 µM
same,IC50,[3],> 100 µM
same,IC50,[4],> 100 µM
same,Ki,[5],6.5 µM
same,IC50,[6],13 µM
same,IC50,[7],121 µM
same,Ki,[8],2 µM
CN(C)c1nc(C(F)(F)F)nc2c1ncn2Cc1ccccc1,IC50,[1],11 µM
same,IC50,[2],61 µM
Nc1ncnc2c1ncn2Cc1ccccc1 [9-BENZYL-9H-ADENINE],IC50,[1],160 µM
same,IC50,[2],> 200 µM
Nc1nc(C(F)(F)F)nc2c1ncn2Cc1ccccc1,IC50,[1],1.8 µM
same,IC50,[2],101 µM
CCCCCC[C@@H]([C@@H](C)O)n1cnc2c(N)ncnc21 [EHNA],Ki,[5],> 200 µM
same,Ki,[8],> 200 µM
CNc1nc(C(F)(F)F)nc2c1ncn2Cc1ccccc1F,IC50,[1],0.04 µM
same,IC50,[2],380 µM
same,IC50,[9],5 µM
same,IC50,[10],40 µM
CNc1ncnc2c1ncn2Cc1ccccc1.CS(=O)(=O)O,IC50,[1],4.6 µM
same,IC50,[2],339 µM
